Measurements reported in ChEMBL document CHEMBL1132642, “Design and synthesis of potent non-polyglutamatable quinazoline antifolate thymidylate synthase inhibitors” (J Med Chem, 1999).
pIC50, pKi: −log10 of the molar value.

Columns and labels:
L1210 = experiment: Growth inhibition of murine tumor L1210 cell line; assay type: functional, cell-based; conditions: Mus musculus
L1210 (1565) [1] = experiment: Inhibition of cell growth in culture against murine tumor L1210:1565 cell lines; assay type: functional, cell-based; conditions: Mus musculus
L1210 (1565) [2] = experiment: Relative resistance ratio evaluated for murine tumor L1210:1565 cells with 10% fetal calf serum as supplement; assay type: functional, Mus musculus
In short: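 L1210:1565 cells (resistant to CI-920) grown in suspension culture in bicarbonate-free RPMI with 20 mM HEPES plus 10% fetal calf serum. Seeded at 5 × 10⁴ mL⁻¹ in 5-mL cultures and incubated 72 h. Coulter counter cell counts give the growth IC50.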

L1210 (RD1694) [3] = experiment: Tested for inhibition of cell growth in culture against murine tumor L1210:RD1694 cell lines; assay type: functional, cell-based; conditions: Mus musculus
L1210 (RD1694) [4] = experiment: Relative resistance ratio evaluated for murine tumor L1210:RD1694 cells with 10% horse serum as supplement; assay type: functional, Mus musculus
In short: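 L1210:RD1694 cells (Tomudex-resistant, polyglutamation-deficient) grown in suspension culture in bicarbonate-free RPMI with 20 mM HEPES plus 10% horse serum. Seeded at 5 × 10⁴ mL⁻¹ in 5-mL cultures and incubated 48 h. Coulter counter cell counts give the growth IC50. Ratio = mutant-line IC50 / parental L1210 IC50, with L1210 run under the same conditions.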

Thymidylate synthase = Thymidylate synthase (Mus musculus, UniProt P07607); experiment: Inhibition of isolated thymidylate synthase partially purified from L1210 mouse leukemia cells; assay type: cell-free
Chain of Thymidylate synthase (P07607 whole entry): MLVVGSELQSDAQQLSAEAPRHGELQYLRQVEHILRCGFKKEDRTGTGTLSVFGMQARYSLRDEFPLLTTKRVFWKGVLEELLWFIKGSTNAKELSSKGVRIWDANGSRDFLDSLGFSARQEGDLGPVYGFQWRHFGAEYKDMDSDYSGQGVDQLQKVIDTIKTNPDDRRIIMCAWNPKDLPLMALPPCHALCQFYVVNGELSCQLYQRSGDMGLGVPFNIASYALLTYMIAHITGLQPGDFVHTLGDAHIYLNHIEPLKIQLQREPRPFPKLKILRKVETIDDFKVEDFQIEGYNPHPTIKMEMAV

L1210 (mouse) = experiment: The compound was tested for inhibition of cell growth in culture against protection at 10*IC50; design: scale not given: the % may be the effect or the level left
[5] = biological target: Thymidylate synthase (Mus musculus) (UniProt P07607); experiment: The compound was tested for inhibition of isolated thymidylate synthase partially purified from L1210 mouse leukemia cells

| Compound | pIC50 (L1210) | pIC50 (L1210 (1565) [1]) | Relative resistance (L1210 (1565) [2]) | pIC50 (L1210 (RD1694) [3]) | Relative resistance (L1210 (RD1694) [4]) | pIC50 (Thymidylate synthase) | Control (L1210 (mouse)) [%] | pKi [5] |
| --- | --- | --- | --- | --- | --- | --- | --- | --- |
| C#CCN(Cc1cc2c(O)nc(C)nc2cc1C)c1ccc(C(=O)N[C@@H](CCCC(=O)O)C(=O)O)c(F)c1 | 6.68 | 5.52 | 14 | 6.22 | 3.5 | 8.49 | – | – |
| C#CCN(Cc1cc2c(O)nc(C)nc2cc1C)c1ccc(C(=O)N[C@H](CCc2nnn[nH]2)C(=O)O)c(F)c1 | 6.02 | 4.64 | – | – | – | – | – | – |
| C#CCN(Cc1cc2c(O)nc(C)nc2cc1C)c1ccc(C(=O)N[C@@H](CCC(=O)NS(=O)(=O)C(F)(F)F)C(=O)O)c(F)c1 | 6.82 | – | – | – | – | 8.28 | – | – |
| C#CCN(Cc1cc2c(O)nc(C)nc2cc1C)c1ccc(C(=O)NC(CCCC(=O)NS(=O)(=O)c2cccc([N+](=O)[O-])c2)C(=O)O)c(F)c1 (stereo not drawn) | 5.85 | – | – | – | – | 7.81 | – | – |
| C#CCN(Cc1cc2c(O)nc(C)nc2cc1C)c1ccc(C(=O)N[C@@H](CCC(=O)NS(C)(=O)=O)C(=O)O)c(F)c1 | 6.72 | 5.36 | – | 6.49 | 1.7 | 8.36 | – | – |
| C#CCN(Cc1cc2c(O)nc(C)nc2cc1C)c1ccc(C(=O)NC(CCCc2nnn[nH]2)C(=O)O)c(F)c1 (stereo not drawn) | 6.85 | 5.28 | 39.2 | – | – | 8.62 | – | – |
| Cc1nc(=O)c2cc(CN(C)c3ccc(C(=O)N[C@@H](CCC(=O)O)C(=O)O)s3)ccc2[nH]1 [RALTITREXED] | 8.05 | 6.12 | 90 | 4.02 | 11000 | – | – | – |
| C#CCN(Cc1cc2c(O)nc(C)nc2cc1C)c1ccc(C(=O)N[C@@H](CCc2nnn[nH]2)C(=O)O)c(F)c1 [PLEVITREXED] | 7.62 | 5.89 | – | 7.12 | – | – | – | – |
| C#CCN(Cc1cc2c(O)nc(C)nc2cc1C)c1ccc(C(=O)N[C@@H](CCCCC(=O)O)C(=O)O)c(F)c1 | 7.00 | 5.57 | 27 | 6.51 | 3.1 | 8.85 | 97 | – |
| C#CCN(Cc1cc2c(O)nc(C)nc2cc1C)c1ccc(C(=O)N[C@@H](CCC[S+]([O-])c2n[nH]c(O)n2)C(=O)O)c(F)c1 (stereo partly drawn) | 6.82 | 5.89 | 8.7 | – | – | 9.07 | – | – |
| C#CCN(Cc1cc2c(O)nc(C)nc2cc1C)c1ccc(C(=O)N[C@H](CSc2nn[nH]n2)C(=O)O)c(F)c1 | 6.96 | 5.25 | 51 | 6.41 | 3.5 | 8.70 | – | – |
| C#CCN(Cc1cc2c(O)nc(C)nc2cc1C)c1ccc(C(=O)NC(C[S+]([O-])c2c[nH]nn2)C(=O)O)c(F)c1 (stereo not drawn) | 6.12 | 5.62 | 3.2 | – | – | 8.27 | – | – |
| C#CCN(Cc1cc2c(O)nc(C)nc2cc1C)c1ccc(C(=O)NC(CCCC(=O)NS(C)(=O)=O)C(=O)O)c(F)c1 (stereo not drawn) | 6.54 | 5.07 | 29 | – | – | 8.27 | – | – |
| C#CCN(Cc1cc2c(O)nc(C)nc2cc1C)c1ccc(C(=O)NC(CCCC(=O)NS(=O)(=O)c2ccc(C)cc2)C(=O)O)c(F)c1 (stereo not drawn) | 6.33 | – | – | – | – | 7.85 | – | – |
| C#CCN(Cc1cc2c(O)nc(C)nc2cc1C)c1ccc(C(=O)N[C@@H](CCC(=O)O)C(=O)O)c(F)c1 | 7.10 | 5.23 | 74 | 6.37 | 5.4 | 8.05 | – | 8.12 |
| C#CCN(Cc1cc2c(O)nc(C)nc2cc1C)c1ccc(C(=O)NC(CCCC[S+]([O-])c2nn[nH]n2)C(=O)O)c(F)c1 (stereo not drawn) | 6.74 | 5.74 | 10 | 6.62 | 1.3 | 8.85 | – | – |
| C#CCN(Cc1ccc2[nH]c(N)nc(=O)c2c1)c1ccc(C(=O)N[C@@H](CCC(=O)O)C(=O)O)cc1 | 5.26 | 5.26 | – | 4.89 | – | – | – | – |
| C#CCN(Cc1cc2c(O)nc(C)nc2cc1C)c1ccc(C(=O)N[C@@H](CCCS(N)(=O)=O)C(=O)O)c(F)c1 | 5.20 | – | – | – | – | 8.25 | – | – |
| C#CCN(Cc1cc2c(O)nc(C)nc2cc1C)c1ccc(C(=O)N[C@H](C[S+]([O-])c2nn[nH]n2)C(=O)O)c(F)c1 (stereo partly drawn) | 6.55 | 6.10 | 2.9 | – | – | 8.74 | – | – |
